Rows were chosen to be rich in hits. Some 2.1% of all compounds tested hit in one or more screens of this group.
bCat nuc transl: beta-catenin nuclear translocation modulation | HeLa beta-catenin nuclear translocation, immunofluorescence imaging | nuclear translocation activity, % at 5 µM | 190,000 compounds, 0.3% hits;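 active = nuclear translocation activity above 50% at 5 µM, with a well cell count of 50 or more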;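 note: per-cell ratio of nuclear to cytoplasmic median beta-catenin stain intensity; plate controls were DMSO negative control for no effect and GSK-3 inhibitor IX positive control for full effect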
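Test system: human HeLa cell line; Doses: 5 µM primary, 0.02–20 µM confirmation; Incubation: 24 h compound exposure, 37°C; Detection: beta-catenin immunofluorescence imaging with DAPI; Read-out: beta-catenin nuclear/cytoplasmic ratio, % activation.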
KLF5 inh: kruppel-like factor 5 inhibition; inhibition, % at 5 µM; 290,000 compounds, 0.23% hits; DLD-1 KLF5 promoter-luciferase reporter, luminescence;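 active = inhibition above a per-plate limit of that plate's mean compound inhibition plus 3 SD, cut at about 60% in these data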;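 note: 0% = DMSO wells and 100% = LY294002 at 200 µM; higher means less KLF5 promoter-driven luciferase light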
MT stabilizer: stabilizes microtubules in HeLa cells; 200,000 compounds, 0.83% hits; AID 2205; HeLa tubulin immunostaining HCS, 24 h; share of cells brighter than vehicle mean+2SD; % tubulin-high responders, % at 10 µM;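 active = plate Z-score above 3 for both tubulin-high and condensed-nucleus cell shares, with cell loss under 80%, at 10 µM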;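 note: anti alpha tubulin signal scored within the nucleus-defined area of each cell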
Ba/F3 V617F tox: reduce viability of Ba/F3 cells dependent on JAK2V617F. inhibition, % at 5.6 µM. Ba/F3 EpoR-JAK2V617F viability, ATP luminescence. 220,000 compounds, 1.1% hits;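 active = inhibition above the campaign mean plus 3 SD over all tested compounds, cut at about 24% in these data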;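 note: cytokine-independent growth of Ba/F3 cells driven by EpoR plus mutant JAK2; 0% = DMSO-treated cells and 100% = JAK inhibitor I control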
BaF3 tox: parental Ba/F3 viability inhibition as JAK2V617F counter-screen; CellTiter-Glo ATP luminescence; inhibition, % at 5.6 µM; 220,000 compounds, 1.1% hits; AID 1486;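 active = inhibition above a per-campaign cutoff, the mean inhibition of all tested compounds plus 3 SD, cut at about 27% in these data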;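 note: 0% = DMSO wells and 100% = JAK Inhibitor I control wells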
IEC-6 cytotox: kills IEC-6 intestinal cells in KLF5 counter-screen | inhibition, % at 5 µM | IEC-6 cytotoxicity, luminescence viability | 290,000 compounds, 0.78% hits | AID 1825; in the data active = inhibition above about 22%;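 note: 0% = plate median of test compound wells and 100% = cytotoxic reference compound wells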
BaF3 parental 2: counter-screen for JAK2V617F inhibitors: parental Ba/F3 viability inhibitors. inhibition, % at 5.6 µM. 580 compounds, 31% hits. CellTiter-Glo luminescence; cells kept alive by added IL-3. shares compounds with Ba/F3 V617F tox;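 active = cell growth inhibition above the hit limit set in the earlier mutant JAK2 cell screen, cut at about 27% in these data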;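 note: plate controls were DMSO-treated cells for no effect and JAK Inhibitor I control wells for full effect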
JAK2V617F confrm: Ba/F3 EpoR-JAK2V617F viability loss, confirmation | shares compounds with Ba/F3 V617F tox | CellTiter-Glo luminescence | inhibition, % at 5.6 µM | 580 compounds, 66% hits | AID 1521;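 active = mean inhibition above the hit cutoff derived in the earlier primary screen, cut at about 25% in these data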;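 note: 0% = DMSO-treated cells and 100% = JAK inhibitor I control wells; higher means lower luminescence from reduced cell ATP and viability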
Numbers without * were called inactive; ? = inconclusive; · = no result given.

SMILES	bCat nuc transl	KLF5 inh	MT stabilizer	Ba/F3 V617F tox	BaF3 tox	IEC-6 cytotox	BaF3 parental 2	JAK2V617F confrm
Cc1ccc2cc(CCNC(=O)CC(C)C)c(=O)[nH]c2c1	-3.4	-33.1	3.6	69.0*	8.1	6.9	-3.1	-1.8
Nc1ccccc1Nc1cccc(C(F)(F)F)c1	1.5	-37.6	2.1	41.9*	0.5	-8.5	40.4*	92.8*
CCCCn1c(=N)n(CC(O)COc2ccc(C)cc2)c2ccccc21 (configuration not stated)	-4.0	-1.7	4.7	64.9*	16.2	7.0	5.1	47.9*
C/C=C/C(=O)N1c2ccc(C)cc2C(C)=CC1(C)C	-0.1	-18.4	·	0.5	-4.2	3.0	·	·
Cc1cccc(N2CCN(C(=O)c3cccc(N4C(=O)C5CC=CC(C)C5C4=O)c3)CC2)c1C (configuration not stated)	-11.7	-27.4	2.3	-3.0	1.5	-3.8	·	·
O=C(NC(NNc1ccc([N+](=O)[O-])cc1)(C(F)(F)F)C(F)(F)F)c1ccc(Cl)cc1	·	-17.2	3.0	29.3*	1.2	8.1	-5.7	-3.3
COc1ccc(C2NC(=O)c3ccccc3N2)cc1OC (configuration not stated)	·	-15.4	2.4	6.5	11.9	8.8	·	·
Cc1ccc2c(c1)C(=O)C(=O)N2CCCOc1ccccc1	0.9	-13.5	2.3	1.7	10.0	4.4	·	·
CCCCCCCCCCCCCCCC[n+]1ccc(/C=N/O)cc1	?	14.6	16.1	98.1*	63.5*	-0.8	·	·
O=C(CCl)N(C/C=C/c1ccccc1)c1ccc2c(c1)OCCO2	1.1	-25.4	5.7	40.3*	5.3	4.5	19.5	94.0*
Cc1nc(NCc2ccco2)c2c(C)c(C)sc2n1	8.0	2.8	2.0	26.8*	3.7	18.5	34.1*	84.5*
COC(=O)[C@@]1(Cc2ccc(OC)cc2)[C@@H]2C(=CC(=O)[C@H]2CC(=O)C(=O)N(C)C)CN1C(=O)c1ccccc1	-0.7	12.8	10.9	-3.4	4.0	3.7	·	·
O=c1oc2ccc(Cl)cc2nc1/C=C(\O)c1ccco1	0.8	0.9	·	34.1*	15.4	-1.0	8.6	72.1*
O=C(CN(C(=O)CNS(=O)(=O)c1ccccc1)C1CCCC1)NCc1ccco1	-0.9	·	·	·	·	·	·	·
CCCCCCCCCCOC(=O)C[N+](C)(C)C/C=C(/C)Cl	·	-30.3	1.9	66.8*	59.1*	1.8	·	·
COC(=O)CCN(C(=O)C1C2CC3CC(C2)CC1C3)c1ccccn1 (configuration not stated)	-1.8	-43.3	5.2	49.4*	7.1	-1.9	-5.0	-6.5
Cc1cccc(C(=O)Nc2cccc3cccnc23)c1	·	-93.8	·	·	·	8.3	·	·
CCSc1nnc([C@H](Cc2ccccc2)NC(=O)OC(C)(C)C)o1	0.1	-2.0	1.6	0.5	6.1	-3.1	·	·
COc1ccc(CCNc2cc(N3CCN(C(=O)c4ccc(C)cc4)CC3)ccc2[N+](=O)[O-])cc1OC	-1.7	-16.7	3.2	1.1	43.4*	-2.3	·	·
CC(C)NC(=O)CSc1nnc(CNC(=O)OC(C)(C)C)n1C	-0.5	-12.8	·	2.3	1.2	0.5	·	·
CCCCCCN(C(=O)CCl)c1ccccc1	2.4	-52.6	·	49.3*	-0.1	-6.4	0.8	62.7*
COc1ccc(/C=N/NC(=O)c2ccco2)cc1COc1ccc(F)cc1	·	-23.1	·	·	·	2.5	·	·
CSc1ncc2ncn(C3OC(CO)C(O)C3O)c2n1 (configuration not stated)	-1.5	7.2	·	-2.4	1.5	-1.8	·	·
CCOC(=O)C1=C(N)n2c(s/c(=C\c3cccs3)c2=O)=C(C(=O)OCC)C1c1cccs1 (configuration not stated)	99.2*	5.5	45.2*	42.2*	54.0*	17.7	·	·
O=C(c1ccc(CS(=O)c2ccccc2Cl)o1)N1CCOCC1 (configuration not stated)	·	-3.1	·	·	·	-3.8	·	·
SMILES	bCat nuc transl	KLF5 inh	MT stabilizer	Ba/F3 V617F tox	BaF3 tox	IEC-6 cytotox	BaF3 parental 2	JAK2V617F confrm
COc1ccccc1CN(C)C(=O)C(NC(=O)Cc1cccc2ccccc12)C(C)C (configuration not stated)	·	6.9	·	·	·	-5.4	·	·
CCOC(=O)N1CCN(c2c(NCCN3CCN(Cc4ccccc4)CC3)c(=O)c2=O)CC1	·	-40.0	2.6	-0.8	4.5	-3.6	·	·
COCCNc1nc(N2CCCCC2)c2cnn(C)c2n1	·	-3.2	·	·	·	4.8	·	·
CCN1CCN(C(c2ccc(C(F)(F)F)cc2)c2ccc3cccnc3c2O)CC1 (configuration not stated)	·	29.4	·	·	·	15.0	·	·
CCCn1c(SCC(=O)NC2CCCc3ccccc32)n[nH]c1=O (configuration not stated)	-3.6	-7.0	4.3	57.2*	7.7	0.9	-2.5	-3.1
Cc1nn(CC(=O)N2c3ccccc3NC(=O)C2(C)C)c(C)c1[N+](=O)[O-]	1.0	11.2	3.0	0.2	4.5	-1.9	·	·
Cc1cc(Cl)n2c(nc3cc(F)c(F)cc32)c1C#N	-0.2	-0.4	2.1	47.6*	24.2	13.1	33.1*	93.2*
O=C(Nc1nc2ccccc2s1)C1CCN(S(=O)(=O)c2cc([N+](=O)[O-])ccc2Cl)CC1	0.0	3.4	·	4.2	43.4*	0.3	·	·
C/C(=N\NC(=O)COc1ccccc1-c1ccccc1)c1ccccn1	-1.3	27.6	7.5	1.4	5.0	12.4	·	·
Cc1cccnc1Nc1nc(-c2ccc(O)c(O)c2)cs1	·	-176.3	2.7	80.5*	24.7	14.3	24.5	92.6*
Cc1ccccc1CS(=O)(=O)c1nnc([C@H](CC(C)C)NC(=O)OC(C)(C)C)o1	-5.5	-7.0	1.6	47.2*	2.0	11.0	-2.1	54.8*
CCOC(=O)c1csc(N)n1	1.5	-2.3	3.4	1.7	6.8	-0.1	·	·
CC(C)(C)n1ncc2c(=O)n(CC(=O)NCc3ccccc3)cnc21	-1.9	-194.9	31.8*	-2.5	3.4	2.0	·	·
CCOc1ccccc1N1CCN(C(=O)c2ccccc2)CC1	·	13.0	2.4	1.8	5.2	4.2	·	·
CCN1C(=O)/C(=C/c2ccc(C)o2)N(C)C1=S	6.6	-11.6	3.9	-1.3	3.1	2.9	·	·
CCOC(=O)C(=CNc1cc(C)nn1-c1ccc(C)cc1)C(=O)OCC	-4.4	21.0	1.9	23.7*	16.6	9.7	·	·
CCOc1cc(C(=O)Nc2ccc(N3CCN(S(C)(=O)=O)CC3)cc2)cc(OCC)c1OCC	·	-11.4	3.2	100.3*	4.7	-4.7	-0.9	7.2
COc1ccc(NC(=O)CCNS(=O)(=O)c2cccc3nsnc23)cc1OC	-1.4	10.4	4.5	-1.6	4.8	-2.6	·	·

Screens (PubChem BioAssay)
